From ChEMBL document CHEMBL1132389, “Novel farnesol and geranylgeraniol analogues: A potential new class of anticancer agents directed against protein prenylation” (J Med Chem, 1999)

What was measured:
[1] = target: Geranylgeranyl transferase type I (Homo sapiens, UniProt P49354+P53609); assay: Inhibition of recombinant Geranylgeranyl transferase type I in scintillation proximity assay; assay type: protein-complex assay
Procedure, shortened: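 Recombinant mammalian GGTase I in scintillation proximity assay with streptavidin beads, using tritiated GGPP and biotin-Aha-TKCVIL peptide as substrates. Run in the same manner as the FTase assay. IC50 and Ki values determined.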

[2] = target: Protein farnesyl/geranylgeranyl transferase (Homo sapiens) (UniProt P49354+P49356+P53609); assay: Relative IC50 for farnesyl and geranylgeranyl transferase; assay type: protein-complex assay
[3] = target: T1, Protein farnesyltransferase (Homo sapiens, UniProt P49354+P49356); assay: Inhibition of recombinant farnesyltransferase (mFTase) in scintillation proximity assay; assay type: protein-complex assay
Procedure, shortened: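 Recombinant mammalian FTase in scintillation proximity assay with streptavidin beads. Substrates: tritiated FPP (15–30 Ci/mmol, final 0.12 μM) and biotin-Aha-TKCVIM peptide (final 0.1 μM). IC50 determined. Ki from the same system with varied tritiated FPP concentrations.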

[4] = target: T1, Protein farnesyltransferase; assay: Relative Vmax compared to FPP in continuous spectrofluorimetric assay
NIH3T3 [5] = assay: Inhibition of anchorage independent growth of H-Ras(61L)-transformed NIH3T3 fibroblasts in soft agar; assay type: functional, cell-based; conditions: Mus musculus
Procedure, shortened: (§1)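 NIH3T3 fibroblasts transfected with H-Ras(61L) (H-Ras-F) or H-Ras(61L)CVLL (H-Ras-GG), kept in DMEM with 10% calf serum and 1% antibiotic/antimycotic at 37 °C, 10% CO2. Two-layer soft agar (0.6% bottom, 0.3% top). Cells seeded in the top layer with compound in ethanol over a concentration range, added only at seeding. Grown 2 weeks at 37 °C. Colonies stained with p-iodonitrotetrazolium violet 24 h before image-analysis count. IC50 reported.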

NIH3T3 [6] = assay: Inhibition of anchorage independent growth of H-Ras(61L)CVLL-transformed NIH3T3 fibroblasts in soft agar; assay type: functional, cell-based; conditions: Mus musculus; procedure, shortened: as §1
[7] = test system: C=C/C(=C\COP(=O)(O)OP(=O)(O)O)CC/C=C(\C)CCC=C(C)C; assay: (§2) Km determined in continuous spectrofluorimetric assay; assay type: protein-complex assay; conditions: Homo sapiens
Procedure, shortened: (§3)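 Continuous fluorimetric assay with recombinant mammalian FTase and dansyl-GCVLS peptide. Buffer: Tris-HCl pH 7.0, DTT, MgCl2, ZnCl2, with 0.4% n-dodecyl-β-D-maltoside solution. Premixed 5 min at 30 °C. Isoprenoid diphosphate at final 0.10 to 5 μM. Reaction started with enzyme. Fluorescence (ex 350, em 486 nm) read for 300 s at 30 °C. Linear rate converted to μM/s using a separately measured enhancement factor for each substrate. Km derived from the rates.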

[8] = test system: C=CC/C(=C\COP(=O)(O)OP(=O)(O)O)CC/C=C(\C)CCC=C(C)C; assay: as §2; assay type: protein-complex assay; conditions: Homo sapiens; procedure, shortened: as §3

| Molecule | IC50 [1] [µM] | Ratio [2] | IC50 [3] [µM] | IC50 (NIH3T3 [5]) [µM] | IC50 (NIH3T3 [6]) [µM] | also measured |
| --- | --- | --- | --- | --- | --- | --- |
| C=CC/C(=C\COP(=O)(O)OP(=O)(O)O)CC/C=C(\C)CCC=C(C)C | > 100 | > 530 | 0.189 | – | – | Krel [4]: 0.0711 |
| CC/C(=C\CO)CC/C=C(\C)CCC=C(C)C | – | – | – | > 25 | > 25 | – |
| C=CC/C(=C\CO)CC/C=C(\C)CC/C=C(\C)CCC=C(C)C | – | – | – | > 25 | 4.6 | – |
| C=C/C(=C\COP(=O)(O)OP(=O)(O)O)CC/C=C(\C)CC/C=C(\C)CCC=C(C)C | 3.05 | 4.3 | 0.715 | – | – | – |
| C=C/C(=C\COP(=O)(O)OP(=O)(O)O)CC/C=C(\C)CCC=C(C)C | 100 | 600 | 0.173 | – | – | Krel [4]: 0.524 |
| C=C/C(=C\CO)CC/C=C(\C)CC/C=C(\C)CCC=C(C)C | – | – | – | 18 | 13.9 | – |
| CC/C(=C\COP(=O)(O)OP(=O)(O)O)CC/C=C(\C)CCC=C(C)C | > 100 | > 460 | 0.215 | – | – | – |
| CC(C)=CCC/C(C)=C/CC/C(=C/COP(=O)(O)OP(=O)(O)O)c1ccccc1 | > 100 | > 340 | 0.299 | – | – | – |
| Protein farnesyltransferase (Homo sapiens) (from UniProt P49354+P49356) | – | – | – | – | – | Km [7]: 0.156 µM; Km [8]: 0.703 µM |
| C=C/C(=C\CO)CC/C=C(\C)CCC=C(C)C | – | – | – | 10.9 | 14.1 | – |
| C=CC/C(=C\CO)CC/C=C(\C)CCC=C(C)C | – | – | – | 10.2 | > 25 | – |
| C=CC/C(=C\COP(=O)(O)OP(=O)(O)O)CC/C=C(\C)CC/C=C(\C)CCC=C(C)C | – | 7.5 | 0.453 | – | – | – |
| CC(C)=CCC/C(C)=C/CC/C(=C/CO)c1ccccc1 | – | – | – | > 25 | > 25 | – |
| CC(C)=CCC/C(C)=C/CC/C(=C/COP(=O)(O)OP(=O)(O)O)C(C)(C)C | 50 | 1600 | 0.031 | – | – | – |
